Key:
[1] = biological target: SRSF protein kinase 1 (Homo sapiens) (UniProt Q96SB4); test: Inhibition of human recombinant SRPK1 at 40 nM in presence of ATP by radiometric assay relative to control
[2] = biological target: Serine/threonine-protein kinase PAK 5 (Homo sapiens) (UniProt Q9P286); test: Inhibition of human recombinant PAK5 at 40 nM in presence of ATP by radiometric assay relative to control
[3] = biological target: Ephrin type-A receptor 4 (Homo sapiens) (UniProt P54764); test: Inhibition of human recombinant EphA4 at 40 nM related to control ULK1
[4] = biological target: T1, TGF-beta receptor type-1 (Homo sapiens) (UniProt P36897); test: Inhibition of human recombinant TGFbR1 at 40 nM in presence of ATP by radiometric assay relative to control
T1 sequence (whole entry): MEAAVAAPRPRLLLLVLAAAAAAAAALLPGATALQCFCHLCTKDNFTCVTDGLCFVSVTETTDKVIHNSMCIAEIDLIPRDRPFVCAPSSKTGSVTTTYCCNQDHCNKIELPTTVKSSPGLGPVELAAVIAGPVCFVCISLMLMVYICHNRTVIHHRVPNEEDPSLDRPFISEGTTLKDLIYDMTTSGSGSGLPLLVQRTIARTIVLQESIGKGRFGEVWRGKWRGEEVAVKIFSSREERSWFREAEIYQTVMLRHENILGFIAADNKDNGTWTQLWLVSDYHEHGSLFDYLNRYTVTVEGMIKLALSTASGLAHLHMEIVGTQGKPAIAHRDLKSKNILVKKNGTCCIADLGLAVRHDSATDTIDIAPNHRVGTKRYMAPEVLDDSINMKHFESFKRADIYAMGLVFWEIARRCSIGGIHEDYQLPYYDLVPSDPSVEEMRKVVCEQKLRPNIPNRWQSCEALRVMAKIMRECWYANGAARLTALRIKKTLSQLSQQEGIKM

[5] = biological target: Tyrosine-protein kinase receptor UFO (Homo sapiens) (UniProt P30530); test: Inhibition of human recombinant AXL at 40 nM in presence of ATP by radiometric assay relative to control
Summary of the method: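 Panel of 327 recombinant human kinases, each assayed in vitro by radiometric activity assay in duplicate at a single inhibitor concentration per compound, chosen with reference to its ULK1 inhibition. Activity remaining was expressed as percent of vehicle control, and percent inhibition was calculated as 100 minus percent activity remaining.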

[6] = biological target: Serine/threonine-protein kinase SBK1 (Homo sapiens) (UniProt Q52WX2); test: Inhibition of human recombinant SBK1 at 15 nM related to control ULK1
[7] = biological target: Focal adhesion kinase 1 (Homo sapiens) (UniProt Q05397); test: Inhibition of human recombinant FAK at 15 nM related to control ULK1
[8] = biological target: T2, Mitogen-activated protein kinase kinase kinase 3 (Homo sapiens) (UniProt Q99759); test: Inhibition of human recombinant MAP3K3 at 15 nM in presence of ATP by radiometric assay relative to control
T2 sequence (whole entry): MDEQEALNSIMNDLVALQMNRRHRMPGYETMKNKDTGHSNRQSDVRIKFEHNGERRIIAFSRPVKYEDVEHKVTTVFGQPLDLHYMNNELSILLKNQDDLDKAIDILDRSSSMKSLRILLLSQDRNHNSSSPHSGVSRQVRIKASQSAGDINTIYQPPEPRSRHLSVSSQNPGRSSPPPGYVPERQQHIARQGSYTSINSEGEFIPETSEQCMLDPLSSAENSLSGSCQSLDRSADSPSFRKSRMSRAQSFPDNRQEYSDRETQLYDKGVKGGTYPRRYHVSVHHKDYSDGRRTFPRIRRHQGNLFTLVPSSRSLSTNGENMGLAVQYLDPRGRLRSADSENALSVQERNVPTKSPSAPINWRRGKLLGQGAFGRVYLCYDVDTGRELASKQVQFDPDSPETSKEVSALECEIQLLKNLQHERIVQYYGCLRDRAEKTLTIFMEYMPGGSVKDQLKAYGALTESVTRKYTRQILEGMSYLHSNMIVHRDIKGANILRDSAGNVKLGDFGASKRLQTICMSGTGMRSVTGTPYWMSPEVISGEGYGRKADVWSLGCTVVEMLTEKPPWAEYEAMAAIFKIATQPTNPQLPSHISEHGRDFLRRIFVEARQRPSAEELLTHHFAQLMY

[9] = biological target: T3, Testis-specific serine/threonine-protein kinase 3 (Homo sapiens) (UniProt Q96PN8); test: Inhibition of human recombinant TSSK3 at 500 nM related to control ULK1
T3 sequence (whole entry): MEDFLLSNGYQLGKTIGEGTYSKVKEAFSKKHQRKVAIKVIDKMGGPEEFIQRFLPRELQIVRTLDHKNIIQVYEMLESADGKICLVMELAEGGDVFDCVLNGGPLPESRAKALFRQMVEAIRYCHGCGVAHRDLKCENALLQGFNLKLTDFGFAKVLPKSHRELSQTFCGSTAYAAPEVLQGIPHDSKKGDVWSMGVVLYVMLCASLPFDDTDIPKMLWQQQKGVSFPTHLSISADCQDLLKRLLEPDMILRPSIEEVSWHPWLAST

[10] = biological target: Cyclin-dependent kinase 1 (Homo sapiens) (UniProt P06493); test: Inhibition of human recombinant CDC2 at 500 nM in presence of ATP by radiometric assay relative to control
[11] = organism: Homo sapiens; test: Inhibition of human recombinant p70S6K at 500 nM related to control ULK1
[12] = biological target: Serine/threonine-protein kinase PRP4 homolog (Homo sapiens) (UniProt Q13523); test: Inhibition of human recombinant PRP4 at 500 nM related to control ULK1
[13] = biological target: Angiopoietin-1 receptor (Homo sapiens) (UniProt Q02763); test: Inhibition of human recombinant Tie2 at 500 nM in presence of ATP by radiometric assay relative to control
Angiopoietin-1 receptor (Homo sapiens), sequence (Q02763 whole entry): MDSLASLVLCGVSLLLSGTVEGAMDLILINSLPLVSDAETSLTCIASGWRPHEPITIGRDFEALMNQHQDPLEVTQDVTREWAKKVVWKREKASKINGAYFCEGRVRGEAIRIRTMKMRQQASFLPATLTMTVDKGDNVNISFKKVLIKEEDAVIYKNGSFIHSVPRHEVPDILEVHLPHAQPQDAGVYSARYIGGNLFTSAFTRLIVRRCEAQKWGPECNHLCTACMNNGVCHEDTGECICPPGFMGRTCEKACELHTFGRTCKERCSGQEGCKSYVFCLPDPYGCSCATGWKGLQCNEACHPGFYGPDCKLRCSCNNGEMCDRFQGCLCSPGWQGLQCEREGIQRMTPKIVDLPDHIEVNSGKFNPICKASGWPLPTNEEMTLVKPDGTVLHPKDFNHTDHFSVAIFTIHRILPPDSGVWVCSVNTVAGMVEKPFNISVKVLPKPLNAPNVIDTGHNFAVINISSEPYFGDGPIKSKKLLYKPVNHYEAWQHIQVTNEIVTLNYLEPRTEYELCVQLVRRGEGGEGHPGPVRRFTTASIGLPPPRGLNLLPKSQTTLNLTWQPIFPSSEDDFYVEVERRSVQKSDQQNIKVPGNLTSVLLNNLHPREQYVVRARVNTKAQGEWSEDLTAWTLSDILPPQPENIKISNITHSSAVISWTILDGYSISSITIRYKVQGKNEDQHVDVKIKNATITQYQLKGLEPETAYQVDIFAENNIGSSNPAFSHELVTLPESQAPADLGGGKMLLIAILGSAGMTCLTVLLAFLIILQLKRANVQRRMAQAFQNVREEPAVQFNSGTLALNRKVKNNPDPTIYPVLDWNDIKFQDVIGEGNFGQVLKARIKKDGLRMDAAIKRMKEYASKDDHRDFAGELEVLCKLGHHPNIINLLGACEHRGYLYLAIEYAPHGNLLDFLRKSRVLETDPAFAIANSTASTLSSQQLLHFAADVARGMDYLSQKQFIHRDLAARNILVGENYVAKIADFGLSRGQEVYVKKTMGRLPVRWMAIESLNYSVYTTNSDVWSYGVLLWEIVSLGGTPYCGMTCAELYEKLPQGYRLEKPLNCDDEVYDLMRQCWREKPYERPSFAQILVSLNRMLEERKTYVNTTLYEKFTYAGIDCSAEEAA

Serine/threonine-protein kinase PAK 5 (Homo sapiens), sequence (Q9P286 whole entry, looked up): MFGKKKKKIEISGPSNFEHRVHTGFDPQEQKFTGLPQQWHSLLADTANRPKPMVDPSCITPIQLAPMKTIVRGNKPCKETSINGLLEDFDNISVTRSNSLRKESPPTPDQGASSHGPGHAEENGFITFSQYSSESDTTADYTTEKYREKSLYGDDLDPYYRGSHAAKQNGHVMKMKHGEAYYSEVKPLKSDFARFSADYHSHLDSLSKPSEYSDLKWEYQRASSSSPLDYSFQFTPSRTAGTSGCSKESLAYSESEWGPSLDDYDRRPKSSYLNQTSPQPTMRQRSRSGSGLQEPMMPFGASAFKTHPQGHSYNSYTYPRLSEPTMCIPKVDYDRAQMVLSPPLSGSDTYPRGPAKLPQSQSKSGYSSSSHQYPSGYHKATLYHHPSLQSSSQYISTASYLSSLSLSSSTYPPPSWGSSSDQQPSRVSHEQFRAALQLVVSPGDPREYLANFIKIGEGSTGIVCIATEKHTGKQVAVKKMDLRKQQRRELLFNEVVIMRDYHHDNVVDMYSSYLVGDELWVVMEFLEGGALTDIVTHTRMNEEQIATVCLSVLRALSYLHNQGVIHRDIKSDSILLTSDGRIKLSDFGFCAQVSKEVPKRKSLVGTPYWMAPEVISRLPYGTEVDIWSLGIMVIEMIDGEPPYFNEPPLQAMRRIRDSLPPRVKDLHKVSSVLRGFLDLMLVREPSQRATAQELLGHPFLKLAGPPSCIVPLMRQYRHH
Tyrosine-protein kinase receptor UFO (Homo sapiens), sequence (P30530 whole entry): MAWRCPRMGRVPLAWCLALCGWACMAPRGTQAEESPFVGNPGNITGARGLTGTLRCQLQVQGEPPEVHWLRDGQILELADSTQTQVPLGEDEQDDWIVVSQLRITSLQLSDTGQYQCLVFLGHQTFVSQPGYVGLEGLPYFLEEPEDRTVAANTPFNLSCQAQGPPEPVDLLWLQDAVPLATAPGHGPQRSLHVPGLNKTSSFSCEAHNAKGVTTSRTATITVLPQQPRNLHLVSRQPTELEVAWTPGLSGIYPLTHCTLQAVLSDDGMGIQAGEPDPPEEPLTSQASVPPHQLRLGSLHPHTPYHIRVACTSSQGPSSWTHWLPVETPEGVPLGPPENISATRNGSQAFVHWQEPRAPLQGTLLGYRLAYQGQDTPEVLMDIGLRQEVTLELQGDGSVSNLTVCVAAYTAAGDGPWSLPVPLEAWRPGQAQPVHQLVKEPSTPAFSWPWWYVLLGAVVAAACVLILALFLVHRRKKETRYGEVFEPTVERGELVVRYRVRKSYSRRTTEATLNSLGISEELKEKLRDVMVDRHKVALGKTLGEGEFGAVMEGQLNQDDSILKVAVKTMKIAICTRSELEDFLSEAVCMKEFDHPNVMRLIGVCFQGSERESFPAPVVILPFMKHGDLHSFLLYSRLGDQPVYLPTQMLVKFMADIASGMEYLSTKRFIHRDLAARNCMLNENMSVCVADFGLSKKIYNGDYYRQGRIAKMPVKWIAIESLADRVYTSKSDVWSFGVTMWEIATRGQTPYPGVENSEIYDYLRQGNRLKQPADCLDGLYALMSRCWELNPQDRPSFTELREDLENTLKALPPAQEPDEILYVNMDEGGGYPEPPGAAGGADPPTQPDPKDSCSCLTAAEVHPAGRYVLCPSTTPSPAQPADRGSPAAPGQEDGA
Focal adhesion kinase 1 (Homo sapiens), sequence (Q05397 2-1052 limits assumed): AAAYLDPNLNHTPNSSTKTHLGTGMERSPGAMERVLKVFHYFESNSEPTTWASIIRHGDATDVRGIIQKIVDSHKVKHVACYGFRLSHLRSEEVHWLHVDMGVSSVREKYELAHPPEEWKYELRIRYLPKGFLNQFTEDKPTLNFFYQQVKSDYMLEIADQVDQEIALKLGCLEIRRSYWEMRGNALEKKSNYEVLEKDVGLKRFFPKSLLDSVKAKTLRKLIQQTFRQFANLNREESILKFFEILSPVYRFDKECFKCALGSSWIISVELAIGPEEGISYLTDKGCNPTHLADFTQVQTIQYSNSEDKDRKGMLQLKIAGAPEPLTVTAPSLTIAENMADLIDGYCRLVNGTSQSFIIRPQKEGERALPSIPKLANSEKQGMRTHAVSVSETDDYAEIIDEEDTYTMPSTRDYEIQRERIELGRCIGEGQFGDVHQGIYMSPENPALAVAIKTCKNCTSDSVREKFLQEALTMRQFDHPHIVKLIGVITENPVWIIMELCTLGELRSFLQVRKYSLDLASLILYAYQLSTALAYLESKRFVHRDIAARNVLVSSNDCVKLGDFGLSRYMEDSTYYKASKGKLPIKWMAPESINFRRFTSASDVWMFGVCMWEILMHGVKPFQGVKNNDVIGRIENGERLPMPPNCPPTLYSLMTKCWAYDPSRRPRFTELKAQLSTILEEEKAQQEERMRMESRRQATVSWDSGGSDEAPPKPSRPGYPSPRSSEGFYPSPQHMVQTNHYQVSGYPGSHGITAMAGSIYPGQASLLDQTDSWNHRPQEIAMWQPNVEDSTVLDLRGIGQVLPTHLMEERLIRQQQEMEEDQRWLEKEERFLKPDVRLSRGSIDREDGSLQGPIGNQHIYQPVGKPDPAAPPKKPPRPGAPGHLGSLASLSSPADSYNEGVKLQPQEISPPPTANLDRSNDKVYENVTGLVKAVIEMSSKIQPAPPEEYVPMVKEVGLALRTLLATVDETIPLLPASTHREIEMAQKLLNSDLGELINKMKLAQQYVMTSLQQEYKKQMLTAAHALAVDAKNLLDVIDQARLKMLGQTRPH
Serine/threonine-protein kinase SBK1 (Homo sapiens), sequence (Q52WX2 whole entry): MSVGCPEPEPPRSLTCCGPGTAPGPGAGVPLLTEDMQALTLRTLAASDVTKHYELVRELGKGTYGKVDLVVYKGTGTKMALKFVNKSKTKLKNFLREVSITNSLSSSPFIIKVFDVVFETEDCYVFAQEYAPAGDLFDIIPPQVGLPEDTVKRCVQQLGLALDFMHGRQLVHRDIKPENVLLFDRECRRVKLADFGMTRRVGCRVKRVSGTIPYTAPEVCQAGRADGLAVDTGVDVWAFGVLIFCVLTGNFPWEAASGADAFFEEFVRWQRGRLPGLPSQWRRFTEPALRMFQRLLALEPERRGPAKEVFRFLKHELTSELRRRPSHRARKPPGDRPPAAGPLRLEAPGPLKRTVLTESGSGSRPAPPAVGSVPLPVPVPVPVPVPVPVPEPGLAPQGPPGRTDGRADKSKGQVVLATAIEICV
SRSF protein kinase 1 (Homo sapiens), sequence (Q96SB4 whole entry): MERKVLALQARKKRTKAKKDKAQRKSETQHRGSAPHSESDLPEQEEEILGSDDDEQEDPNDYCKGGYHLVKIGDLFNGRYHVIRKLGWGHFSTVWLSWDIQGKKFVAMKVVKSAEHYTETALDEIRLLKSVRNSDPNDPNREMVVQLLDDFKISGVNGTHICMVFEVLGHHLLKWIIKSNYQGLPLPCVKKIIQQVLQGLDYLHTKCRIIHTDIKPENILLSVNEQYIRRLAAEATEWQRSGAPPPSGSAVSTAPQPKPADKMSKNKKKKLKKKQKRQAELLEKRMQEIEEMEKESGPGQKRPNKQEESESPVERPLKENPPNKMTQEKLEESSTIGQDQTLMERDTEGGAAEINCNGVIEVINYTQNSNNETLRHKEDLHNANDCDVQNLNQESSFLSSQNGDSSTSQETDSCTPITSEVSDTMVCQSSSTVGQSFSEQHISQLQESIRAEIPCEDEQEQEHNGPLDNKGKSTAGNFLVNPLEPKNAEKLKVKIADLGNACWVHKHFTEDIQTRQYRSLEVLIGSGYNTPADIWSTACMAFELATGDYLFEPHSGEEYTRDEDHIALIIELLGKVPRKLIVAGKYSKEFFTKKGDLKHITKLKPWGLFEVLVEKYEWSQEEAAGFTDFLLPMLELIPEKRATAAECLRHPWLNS

Structure (SMILES): O=C(N[C@@H](C1CC1)C(F)(F)F)c1cc(-c2cnn3cc(-c4ccc(F)cc4)cnc23)cs1
- inhibition [1]: 10%
- inhibition [2]: 0%
- fold change (FC) [3]: 0
- inhibition [4]: 0%
- inhibition [5]: 5%

Structure (SMILES): CC(C)[C@H](NC(=O)c1cc(-c2cnn3cc(-c4ccc(OCCN5CCCCC5)cc4)cnc23)cs1)C(F)(F)F
- fold change (FC) [6]: 0.06
- fold change (FC) [7]: 0
- inhibition [8]: 3%

Structure (SMILES): CNC(=O)c1ccccc1Oc1nc(Nc2cc(OC)c(OC)c(OC)c2)ncc1Br
- fold change (FC) [9]: 0
- inhibition [10]: 30%
- fold change (FC) [11]: 0
- fold change (FC) [12]: 0.03
- inhibition [13]: 23%

Source: ChEMBL document CHEMBL5653631, “A Potent and Selective ULK1 Inhibitor Suppresses Autophagy and Sensitizes Cancer Cells to Nutrient Stress” (iScience, 2018)
